ChEMBL document CHEMBL3286292, “Synthesis and antimicrobial activity of amine linked bis- and tris-heterocycles” (2014)

How the values were obtained:
Assay type in all cases: functional
[1] = tested on: Klebsiella pneumoniae; test: Bactericidal activity against Klebsiella pneumoniae after 24 hrs
[2] = tested on: Penicillium chrysogenum; test: Antifungal activity against Penicillium chrysogenum assessed as growth inhibition after 48 hrs by broth dilution method
How it was run: (§1)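 Tube broth dilution with nutrient broth as diluent. Compound dilutions were added to fungal cultures and incubated at 28 °C for 48 h. A solvent control without sample was included. MIC was the lowest concentration with no visible growth or turbidity.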

[3] = tested on: Klebsiella pneumoniae; test: Antibacterial activity against Klebsiella pneumoniae assessed as growth inhibition at 50 ug/well after 24 hrs by agar well diffusion method; details: read-out: DIZ
How it was run: (§2)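 Agar well diffusion on […] swabbed with a 24 h broth culture. Samples were dissolved in DMSO and loaded at three per-well amounts into 6 mm wells. Incubation was 37 °C for 24 h, then inhibition zone diameter was read in mm. DMSO served as the negative control. Runs were in duplicate and averaged.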

[4] = tested on: Pseudomonas aeruginosa; test: Antibacterial activity against Pseudomonas aeruginosa assessed as growth inhibition at 100 ug/well after 24 hrs by agar well diffusion method; details: read-out: DIZ; how it was run: as §2
[5] = tested on: Aspergillus niger; test: Antifungal activity against Aspergillus niger assessed as inhibition of spore germination at 25 ug/well after 48 hrs by agar well diffusion method; details: read-out: DIZ
How it was run: (§3)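 Well diffusion using 6 mm bored wells loaded with DMSO solutions at three per-well amounts, with a DMSO negative control. Plates were held at 28 °C for 48 h, then zone of inhibition diameter was measured in mm. Runs were in duplicate and averaged.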

[6] = tested on: Staphylococcus aureus; test: Ratio of MBC to MIC for Staphylococcus aureus
[7] = tested on: Pseudomonas aeruginosa; test: Bactericidal activity against Pseudomonas aeruginosa after 24 hrs
[8] = tested on: Pseudomonas aeruginosa; test: Antibacterial activity against Pseudomonas aeruginosa assessed as growth inhibition at 25 ug/well after 24 hrs by agar well diffusion method; details: read-out: DIZ; how it was run: as §2
[9] = tested on: Staphylococcus aureus; test: Antibacterial activity against Staphylococcus aureus assessed as growth inhibition at 100 ug/well after 24 hrs by agar well diffusion method; details: read-out: DIZ; how it was run: as §2
[10] = tested on: Bacillus subtilis; test: Bactericidal activity against Bacillus subtilis after 24 hrs
[11] = tested on: Staphylococcus aureus; test: Bactericidal activity against Staphylococcus aureus after 24 hrs
[12] = tested on: Aspergillus niger; test: Antifungal activity against Aspergillus niger assessed as growth inhibition after 48 hrs by broth dilution method; how it was run: as §1
[13] = tested on: Staphylococcus aureus; test: Antibacterial activity against Staphylococcus aureus assessed as growth inhibition at 25 ug/well after 24 hrs by agar well diffusion method; details: read-out: DIZ; how it was run: as §2
[14] = tested on: Staphylococcus aureus; test: Antibacterial activity against Staphylococcus aureus assessed as growth inhibition at 50 ug/well after 24 hrs by agar well diffusion method; details: read-out: DIZ; how it was run: as §2
[15] = tested on: Bacillus subtilis; test: Antibacterial activity against Bacillus subtilis assessed as growth inhibition at 50 ug/well after 24 hrs by agar well diffusion method; details: read-out: DIZ; how it was run: as §2
[16] = tested on: Klebsiella pneumoniae; test: Antibacterial activity against Klebsiella pneumoniae assessed as growth inhibition at 100 ug/well after 24 hrs by agar well diffusion method; details: read-out: DIZ; how it was run: as §2
[17] = tested on: Pseudomonas aeruginosa; test: Antibacterial activity against Pseudomonas aeruginosa assessed as growth inhibition after 24 hrs by broth dilution method
How it was run: (§4)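 Tube broth dilution with fresh nutrient broth as diluent and a 24 h old bacterial culture. Compound dilutions were added to the tubes, which were incubated at 37 °C for 24 h. Solvent control without sample was run in parallel. MIC was the lowest concentration showing no visible turbidity.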

[18] = tested on: Pseudomonas aeruginosa; test: Antibacterial activity against Pseudomonas aeruginosa assessed as growth inhibition at 50 ug/well after 24 hrs by agar well diffusion method; details: read-out: DIZ; how it was run: as §2
[19] = tested on: Aspergillus niger; test: Fungicidal activity against Aspergillus niger after 48 hrs
[20] = tested on: Bacillus subtilis; test: Antibacterial activity against Bacillus subtilis assessed as growth inhibition after 24 hrs by broth dilution method; how it was run: as §4
[21] = tested on: Bacillus subtilis; test: Antibacterial activity against Bacillus subtilis assessed as growth inhibition at 100 ug/well after 24 hrs by agar well diffusion method; details: read-out: DIZ; how it was run: as §2
[22] = tested on: Penicillium chrysogenum; test: Fungicidal activity against Penicillium chrysogenum after 48 hrs
[23] = tested on: Bacillus subtilis; test: Antibacterial activity against Bacillus subtilis assessed as growth inhibition at 25 ug/well after 24 hrs by agar well diffusion method; details: read-out: DIZ; how it was run: as §2
[24] = tested on: Staphylococcus aureus; test: Antibacterial activity against Staphylococcus aureus assessed as growth inhibition after 24 hrs by broth dilution method; how it was run: as §4
[25] = tested on: Klebsiella pneumoniae; test: Antibacterial activity against Klebsiella pneumoniae assessed as growth inhibition after 24 hrs by broth dilution method; how it was run: as §4
[26] = tested on: Aspergillus niger; test: Antifungal activity against Aspergillus niger assessed as inhibition of spore germination at 50 ug/well after 48 hrs by agar well diffusion method; details: read-out: DIZ; how it was run: as §3
[27] = tested on: Klebsiella pneumoniae; test: Antibacterial activity against Klebsiella pneumoniae assessed as growth inhibition at 25 ug/well after 24 hrs by agar well diffusion method; details: read-out: DIZ; how it was run: as §2
[28] = tested on: Aspergillus niger; test: Ratio of MFC to MIC for Aspergillus niger

| MIC [2] [µg] | MIC [17] [µg] | MIC [20] [µg] | MIC [24] [µg] | MIC [25] [µg] | Structure (SMILES) | MBC [1] [µg] | zone of inhibition at 50 µg/disc [3] [mm] | zone of inhibition at 100 µg/disc [4] [mm] | zone of inhibition at 25 µg/disc [5] [mm] | zone of inhibition at 25 µg/disc [8] [mm] | zone of inhibition at 100 µg/disc [9] [mm] | zone of inhibition at 25 µg/disc [13] [mm] | zone of inhibition at 50 µg/disc [14] [mm] | zone of inhibition at 50 µg/disc [15] [mm] | zone of inhibition at 100 µg/disc [16] [mm] | zone of inhibition at 50 µg/disc [18] [mm] | zone of inhibition at 100 µg/disc [21] [mm] | zone of inhibition at 25 µg/disc [23] [mm] | zone of inhibition at 50 µg/disc [26] [mm] | zone of inhibition at 25 µg/disc [27] [mm] | further results |
| --- | --- | --- | --- | --- | --- | --- | --- | --- | --- | --- | --- | --- | --- | --- | --- | --- | --- | --- | --- | --- | --- |
| 50 | 50 | 25 | 6.25 | 25 | Clc1ccc(-c2csc(Nc3cc(-c4ccc(Cl)cc4)n(-c4nc(-c5ccc(Cl)cc5)cs4)n3)n2)cc1 | 100 | 37 | 25 | 29 | 20 | 38 | 34 | 36 | 32 | 41 | 22 | 35 | 29 | 31 | 35 | Ratio [6]: 2; MBC [7]: 200 µg; MBC [10]: 100 µg; MBC [11]: 12.5 µg; MIC [12]: 12.5 µg; MFC [19]: 100 µg; MFC [22]: 200 µg |
| 50 | 50 | 50 | 12.5 | 50 | c1ccc(-c2csc(Nc3cc(-c4ccccc4)n(-c4nc(-c5ccccc5)cs4)n3)n2)cc1 | >200 | 32 | 21 | 25 | 17 | 32 | 29 | 31 | 26 | 35 | 18 | 28 | 25 | 28 | 30 | MBC [7]: >200 µg; MBC [10]: 200 µg; MBC [11]: 50 µg; MIC [12]: 25 µg; MFC [19]: 100 µg; MFC [22]: 200 µg |
| 25 | 50 | 50 | 6.25 | 50 | Clc1ccc(-c2c[nH]c(Nc3cc(-c4ccc(Cl)cc4)n(-c4nc(-c5ccc(Cl)cc5)cs4)n3)n2)cc1 | 200 | 34 | 23 | 33 | 18 | 35 | 32 | 33 | 29 | 38 | 19 | 30 | 27 | 36 | 32 | Ratio [6]: 2; MBC [7]: 200 µg; MBC [10]: 200 µg; MBC [11]: 12.5 µg; MIC [12]: 6.25 µg; MFC [19]: 12.5 µg; Ratio [28]: 2; MFC [22]: 100 µg |

The next lines start with the molecule.

| Structure (SMILES) | MIC [2] [µg] | MIC [17] [µg] | MIC [20] [µg] | MIC [24] [µg] | MIC [25] [µg] | MBC [1] [µg] | zone of inhibition at 50 µg/disc [3] [mm] | zone of inhibition at 100 µg/disc [4] [mm] | zone of inhibition at 25 µg/disc [5] [mm] | zone of inhibition at 25 µg/disc [8] [mm] | zone of inhibition at 100 µg/disc [9] [mm] | zone of inhibition at 25 µg/disc [13] [mm] | zone of inhibition at 50 µg/disc [14] [mm] | zone of inhibition at 50 µg/disc [15] [mm] | zone of inhibition at 100 µg/disc [16] [mm] | zone of inhibition at 50 µg/disc [18] [mm] | zone of inhibition at 100 µg/disc [21] [mm] | zone of inhibition at 25 µg/disc [23] [mm] | zone of inhibition at 50 µg/disc [26] [mm] | zone of inhibition at 25 µg/disc [27] [mm] | further results |
| --- | --- | --- | --- | --- | --- | --- | --- | --- | --- | --- | --- | --- | --- | --- | --- | --- | --- | --- | --- | --- | --- |
| c1ccc(-c2c[nH]c(Nc3cc(-c4ccccc4)n(-c4nc(-c5ccccc5)cs4)n3)n2)cc1 | 25 | 50 | 50 | 12.5 | 50 | >200 | 29 | 20 | 32 | 15 | 30 | 27 | 28 | 26 | 33 | 17 | 27 | 24 | 34 | 28 | MBC [7]: >200 µg; MBC [10]: 200 µg; MBC [11]: 50 µg; MIC [12]: 12.5 µg; MFC [19]: 100 µg; MFC [22]: 100 µg |
| O=C(N[C@H](CO)[C@H](O)c1ccc([N+](=O)[O-])cc1)C(Cl)Cl [CHLORAMPHENICOL] |  | 6.25 | 6.25 | 6.25 | 12.5 |  | 40 | 30 | 31 | 25 | 35 | 30 | 33 | 34 | 42 | 27 | 38 | 32 | 33 | 38 |  |
